Assays:
rat [1] = test: concentration in blood after dosing; negative times count back from the end of exposure; details: inhalation
rat [2] = test: concentration in blood after dosing; details: dosed: toluene, 3000 ppm, dermal, duration: 4 hr, male, F344
rat [3] = test: concentration in blood after dosing; details: dosed: toluene, 3000 ppm, dermal, duration: 4 hr, male, F344; remark: listed apart in the source
rat [4] = test: concentration in blood after dosing; details: dosed: toluene, 3000 ppm, dermal, duration: 4 hr, male, F344; remark: listed apart in the source
rat [5] = test: concentration in blood after dosing; details: dosed: toluene, 3000 ppm, dermal, duration: 4 hr, male, F344; remark: listed apart in the source
rat [6] = test: concentration in blood after dosing; details: dosed: toluene, 3000 ppm, dermal, duration: 4 hr, male, F344; remark: listed apart in the source
human [7] = test: concentration in Capillary Blood after dosing; details: dosed: toluene, 200 mg/m^3, inhalation, duration: 2 hr, male
Outline: (§1)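 Data points giving concentration or amount against time came from published in vivo toxicokinetic studies and from two structured collections. PubMed searching, classifier screening and manual review located the studies. Most points were digitised from plot screenshots using WebPlotDigitizer, the rest were copied from tables, and all keep their reported units.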

human [8] = test: concentration in blood after dosing; details: dosed: toluene, 100 ppm, dermal, duration: 30 min, person
Outline: as §1

rat [9] = test: concentration in blood after dosing; details: dosed: toluene, 3000 ppm, dermal, duration: 4 hr, male, F344; remark: listed apart in the source
human [10] = test: concentration in expired air after dosing; negative times count back from the end of exposure; details: dosed: vinyl chloride, 2.5 ppm, inhalation
Outline: as §1

CC(C)O [isopropanol]
concentration in blood (rat [1]; 98 s, dosed: isopropanol, 4960 ppm, duration: 360 min): 871000 ng/mL
concentration in blood (rat [1]; 0.3018 h, dosed: isopropanol, 476 ppm, duration: 360 min): 26000 ng/mL
concentration in blood (rat [1]; 0.31 h, dosed: isopropanol, 4960 ppm, duration: 360 min): 738000 ng/mL
concentration in blood (rat [1]; 0.5307 h, dosed: isopropanol, 476 ppm, duration: 360 min): 18300 ng/mL
concentration in blood (rat [1]; 0.5409 h, dosed: isopropanol, 4960 ppm, duration: 360 min): 647000 ng/mL
concentration in blood (rat [1]; 1.039 h, dosed: isopropanol, 476 ppm, duration: 360 min): 12200 ng/mL
concentration in blood (rat [1]; 1.102 h, dosed: isopropanol, 4960 ppm, duration: 360 min): 552000 ng/mL
concentration in blood (rat [1]; 1.98 h, dosed: isopropanol, 476 ppm, duration: 360 min): 6110 ng/mL
concentration in blood (rat [1]; 2.098 h, dosed: isopropanol, 4960 ppm, duration: 360 min): 367000 ng/mL
concentration in blood (rat [1]; 3.047 h, dosed: isopropanol, 476 ppm, duration: 360 min): 6110 ng/mL
concentration in blood (rat [1]; 3.117 h, dosed: isopropanol, 4960 ppm, duration: 360 min): 240000 ng/mL
concentration in blood (rat [1]; 5.995 h, dosed: isopropanol, 476 ppm, duration: 360 min): 1530 ng/mL
concentration in blood (rat [1]; 6.019 h, dosed: isopropanol, 4960 ppm, duration: 360 min): 67200 ng/mL
concentration in blood (rat [1]; 12.07 h, dosed: isopropanol, 4960 ppm, duration: 360 min): 12200 ng/mL
concentration in blood (rat [1]; -195 s, dosed: isopropanol, 476 ppm, duration: 360 min, during exposure): 32100 ng/mL
concentration in blood (rat [1]; -2.938 h, dosed: isopropanol, 4960 ppm, duration: 360 min, during exposure): 544000 ng/mL
concentration in blood (rat [1]; -3.002 h, dosed: isopropanol, 476 ppm, duration: 360 min, during exposure): 21400 ng/mL
concentration in blood (rat [1]; -4.913 h, dosed: isopropanol, 4960 ppm, duration: 360 min, during exposure): 241000 ng/mL
concentration in blood (rat [1]; -5.06 h, dosed: isopropanol, 476 ppm, duration: 360 min, during exposure): 12200 ng/mL
concentration in blood (rat [1]; -5.517 h, dosed: isopropanol, 476 ppm, duration: 360 min, during exposure): 7640 ng/mL
concentration in blood (rat [1]; -5.546 h, dosed: isopropanol, 4960 ppm, duration: 360 min, during exposure): 141000 ng/mL

Cc1ccccc1 [toluene]
concentration in blood (rat [2]; 0.5 h): 2160 ng/mL
concentration in blood (rat [2]; 1 h): 3520 ng/mL
concentration in blood (rat [2]; 2 h): 5470 ng/mL
concentration in blood (rat [2]; 3 h): 4800 ng/mL
concentration in blood (rat [2]; 4 h): 7390 ng/mL
concentration in blood (rat [3]; 0.5 h): 4530 ng/mL
concentration in blood (rat [3]; 1 h): 5230 ng/mL
concentration in blood (rat [3]; 2 h): 5470 ng/mL
concentration in blood (rat [3]; 3 h): 6610 ng/mL
concentration in blood (rat [3]; 4 h): 6640 ng/mL
concentration in blood (rat [4]; 0.5 h): 1830 ng/mL
concentration in blood (rat [4]; 1 h): 3670 ng/mL
concentration in blood (rat [4]; 2 h): 5070 ng/mL
concentration in blood (rat [4]; 3 h): 5760 ng/mL
concentration in blood (rat [4]; 4 h): 7030 ng/mL
concentration in blood (rat [5]; 0.5 h): 4120 ng/mL
concentration in blood (rat [5]; 1 h): 1330 ng/mL
concentration in blood (rat [5]; 2 h): 8440 ng/mL
concentration in blood (rat [5]; 3 h): 10100 ng/mL
concentration in blood (rat [5]; 4 h): 12100 ng/mL
concentration in blood (rat [6]; 0.5 h): 1230 ng/mL
concentration in blood (rat [6]; 1 h): 2720 ng/mL
concentration in blood (rat [6]; 2 h): 4560 ng/mL
concentration in blood (rat [6]; 3 h): 5160 ng/mL
concentration in blood (rat [6]; 4 h): 5840 ng/mL
concentration in blood (rat [1]; 0.996 h, dosed: toluene, 100 ppm, duration: 2 hr, male, Wistar): 2600 nM
concentration in blood (rat [1]; 2.004 h, dosed: toluene, 100 ppm, duration: 2 hr, male, Wistar): 1520 nM
concentration in blood (rat [1]; -20 s, dosed: toluene, 100 ppm, duration: 2 hr, male, Wistar, during exposure): 8210 nM
concentration in blood (rat [1]; -0.5053 h, dosed: toluene, 100 ppm, duration: 2 hr, male, Wistar, during exposure): 9060 nM
concentration in blood (rat [1]; -1.005 h, dosed: toluene, 100 ppm, duration: 2 hr, male, Wistar, during exposure): 6950 nM
concentration in blood (rat [1]; -1.503 h, dosed: toluene, 100 ppm, duration: 2 hr, male, Wistar, during exposure): 6410 nM
concentration in blood (rat [1]; -1.759 h, dosed: toluene, 100 ppm, duration: 2 hr, male, Wistar, during exposure): 5580 nM
concentration in Capillary Blood (human [7]; 334 s): 4060 nM
concentration in Capillary Blood (human [7]; 0.1631 h): 5870 nM
concentration in Capillary Blood (human [7]; 0.2703 h): 6730 nM
concentration in Capillary Blood (human [7]; 0.5028 h): 8250 nM
concentration in Capillary Blood (human [7]; 0.7659 h): 9110 nM
concentration in Capillary Blood (human [7]; 1.003 h): 9630 nM
concentration in Capillary Blood (human [7]; 1.104 h): 9000 nM
concentration in Capillary Blood (human [7]; 1.493 h): 10300 nM
concentration in Capillary Blood (human [7]; 1.737 h): 10300 nM
concentration in Capillary Blood (human [7]; 1.969 h): 10400 nM
concentration in Capillary Blood (human [7]; 2.075 h): 4980 nM
concentration in Capillary Blood (human [7]; 2.15 h): 4310 nM
concentration in Capillary Blood (human [7]; 2.236 h): 4010 nM
concentration in Capillary Blood (human [7]; 2.514 h): 3210 nM
concentration in Capillary Blood (human [7]; 3.028 h): 1540 nM
concentration in Capillary Blood (human [7]; 3.361 h): 1330 nM
concentration in Capillary Blood (human [7]; 3.69 h): 1220 nM
concentration in Capillary Blood (human [7]; 4.023 h): 1050 nM
concentration in Capillary Blood (human [7]; 4.349 h): 959 nM
concentration in Capillary Blood (human [7]; 4.444 h): 711 nM
concentration in Capillary Blood (human [7]; 4.673 h): 867 nM
concentration in Capillary Blood (human [7]; 5.349 h): 763 nM
concentration in Capillary Blood (human [7]; 5.678 h): 671 nM
concentration in Capillary Blood (human [7]; 5.993 h): 632 nM
concentration in blood (human [8]; 0.2477 h): 510 nM
concentration in blood (human [8]; 0.499 h): 1720 nM
concentration in blood (human [8]; 0.7454 h): 1620 nM
concentration in blood (human [8]; 0.9948 h): 1210 nM
concentration in blood (human [8]; 1.5 h): 941 nM
concentration in blood (human [8]; 2.49 h): 655 nM
concentration in blood (human [8]; 3.495 h): 453 nM
concentration in blood (rat [9]; 0.5 h): 2910 ng/mL
concentration in blood (rat [9]; 1 h): 5540 ng/mL
concentration in blood (rat [9]; 2 h): 6830 ng/mL
concentration in blood (rat [9]; 3 h): 8230 ng/mL
concentration in blood (rat [9]; 4 h): 8240 ng/mL

C=CCl [vinyl chloride]
concentration in expired air (human [10]; 2 s, duration: 0.25 hr): 1.88 ppm
concentration in expired air (human [10]; 31 s, duration: 0.25 hr): 0.564 ppm
concentration in expired air (human [10]; 60 s, duration: 0.5 hr): 0.375 ppm
concentration in expired air (human [10]; 64 s, duration: 0.25 hr): 0.271 ppm
concentration in expired air (human [10]; 121 s, duration: 0.25 hr): 0.13 ppm
concentration in expired air (human [10]; 121 s, duration: 0.5 hr): 0.217 ppm
concentration in expired air (human [10]; 179 s, duration: 0.5 hr): 0.198 ppm
concentration in expired air (human [10]; 180 s, duration: 0.25 hr): 0.118 ppm
concentration in expired air (human [10]; 237 s, duration: 0.5 hr): 0.156 ppm
concentration in expired air (human [10]; 4 min, duration: 0.25 hr): 0.0581 ppm
concentration in expired air (human [10]; 298 s, duration: 0.5 hr): 0.145 ppm
concentration in expired air (human [10]; 299 s, duration: 0.25 hr): 0.0432 ppm
concentration in expired air (human [10]; -0 s, duration: 0.5 hr, during exposure): 1.57 ppm
concentration in expired air (human [10]; -59 s, duration: 0.25 hr, during exposure): 1.96 ppm
concentration in expired air (human [10]; -61 s, duration: 0.5 hr, during exposure): 1.7 ppm
concentration in expired air (human [10]; -119 s, duration: 0.25 hr, during exposure): 1.84 ppm
concentration in expired air (human [10]; -122 s, duration: 0.5 hr, during exposure): 1.77 ppm
concentration in expired air (human [10]; -3 min, duration: 0.5 hr, during exposure): 1.79 ppm
concentration in expired air (human [10]; -180 s, duration: 0.25 hr, during exposure): 1.88 ppm
concentration in expired air (human [10]; -238 s, duration: 0.25 hr, during exposure): 1.84 ppm
concentration in expired air (human [10]; -241 s, duration: 0.5 hr, during exposure): 1.74 ppm
concentration in expired air (human [10]; -298 s, duration: 0.5 hr, during exposure): 1.63 ppm
concentration in expired air (human [10]; -299 s, duration: 0.25 hr, during exposure): 1.81 ppm
concentration in expired air (human [10]; -0.1003 h, duration: 0.25 hr, during exposure): 1.79 ppm
concentration in expired air (human [10]; -0.1161 h, duration: 0.25 hr, during exposure): 1.84 ppm
concentration in expired air (human [10]; -7 min, duration: 0.5 hr, during exposure): 1.7 ppm
concentration in expired air (human [10]; -8 min, duration: 0.25 hr, during exposure): 1.64 ppm
concentration in expired air (human [10]; -0.1491 h, duration: 0.25 hr, during exposure): 1.72 ppm
concentration in expired air (human [10]; -0.1496 h, duration: 0.5 hr, during exposure): 1.7 ppm
concentration in expired air (human [10]; -0.1659 h, duration: 0.25 hr, during exposure): 1.79 ppm
concentration in expired air (human [10]; -11 min, duration: 0.25 hr, during exposure): 1.68 ppm
concentration in expired air (human [10]; -11 min, duration: 0.5 hr, during exposure): 1.81 ppm
concentration in expired air (human [10]; -0.2001 h, duration: 0.25 hr, during exposure): 1.62 ppm
concentration in expired air (human [10]; -0.2158 h, duration: 0.25 hr, during exposure): 1.57 ppm
concentration in expired air (human [10]; -0.2163 h, duration: 0.5 hr, during exposure): 1.86 ppm
concentration in expired air (human [10]; -0.224 h, duration: 0.25 hr, during exposure): 1.59 ppm
concentration in expired air (human [10]; -0.2343 h, duration: 0.25 hr, during exposure): 1.27 ppm
concentration in expired air (human [10]; -0.2413 h, duration: 0.25 hr, during exposure): 0.701 ppm
concentration in expired air (human [10]; -0.2493 h, duration: 0.5 hr, during exposure): 1.45 ppm
concentration in expired air (human [10]; -0.2823 h, duration: 0.5 hr, during exposure): 1.86 ppm
concentration in expired air (human [10]; -0.316 h, duration: 0.5 hr, during exposure): 1.77 ppm
concentration in expired air (human [10]; -0.3489 h, duration: 0.5 hr, during exposure): 1.79 ppm
concentration in expired air (human [10]; -0.3827 h, duration: 0.5 hr, during exposure): 1.77 ppm
concentration in expired air (human [10]; -0.4157 h, duration: 0.5 hr, during exposure): 1.7 ppm
concentration in expired air (human [10]; -0.4502 h, duration: 0.5 hr, during exposure): 1.63 ppm
concentration in expired air (human [10]; -0.4663 h, duration: 0.5 hr, during exposure): 1.4 ppm
concentration in expired air (human [10]; -0.4831 h, duration: 0.5 hr, during exposure): 1.29 ppm

— EPA's CvTdb concentration-time database
